TCR-CD3 inh: inhibitors of human TCR-CD3 interaction. hit rate 0.37% among 360,000. TAMRA-labeled TCR probe fluorescence, biochemical. inhibition, % at 9.4 µM. AID 651800; in the data active means inhibition above about 19%;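 further: recombinant mutant TCR 2C K166C tagged with TAMRA read by polarization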
SIAE inh: blocks human sialic acid acetylesterase; inhibition, % at 9.66 µM; AID 1053197; SIAE FP-Rh probe binding, fluorescence polarization; Q9HAT2; hit rate 0.69% among 370,000;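 active means inhibition above a cutoff: mean of compounds within the control limits plus 3 SD of those, cut at about 17% in these data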
HTRA1 inhibitor: inhibitors of human serine peptidase HTRA1 | Q92743 | recombinant HTRA1, FP-rhodamine activity-based probe, fluorescence polarization | inhibition, % at 5.96 µM | hit rate 0.5% among 340,000; in the data active means inhibition above about 36%
ABHD4 inh: inhibits mouse alpha/beta hydrolase domain 4; Q8VD66; purified mABHD4, FP-Rh probe fluorescence polarization; inhibition, % at 8.92 µM; hit rate 0.54% among 370,000;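 active means inhibition exceeding the mean over every tested compound plus 3 SD, cut at about 30% in these data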
Target sequence (Q8VD66 whole entry, looked up, the tested form may be a part): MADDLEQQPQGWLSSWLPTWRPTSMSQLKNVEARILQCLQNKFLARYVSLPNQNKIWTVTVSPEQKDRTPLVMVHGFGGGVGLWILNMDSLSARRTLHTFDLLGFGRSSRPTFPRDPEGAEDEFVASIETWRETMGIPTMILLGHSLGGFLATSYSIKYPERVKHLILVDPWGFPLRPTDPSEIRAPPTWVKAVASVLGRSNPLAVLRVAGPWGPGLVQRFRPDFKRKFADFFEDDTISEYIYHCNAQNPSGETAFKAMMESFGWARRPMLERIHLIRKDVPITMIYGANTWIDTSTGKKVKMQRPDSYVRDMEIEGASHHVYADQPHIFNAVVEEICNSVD
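Assay system: mABHD4 protein; medium: HEPES pH 7.0, NaCl, Pluronic buffer; dosing: 8.92 µM, single dose; schedule: 45 min + 60 min at 25 °C; signal: FP readout, ex 525 nm / em 598 nm; read-out: normalized percent inhibition of probe labeling; repeats: single replicate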
rCAG RNA binder: molecules binding r(CAG) RNA repeats; r(CAG) RNA repeat, TO-PRO-1 dye displacement fluorescence; inhibition, % at 3 µM; hit rate 1.3% among 370,000;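 active means inhibition above the plate cutoff, the mean of all test compounds on that plate plus 3 SD, cut at about 35% in these data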;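 further: higher means more dye released from RNA so lower well fluorescence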
PRMT1 FP inh: inhibitors of human PRMT1 | recombinant PRMT1, activity-based probe fluorescence polarization | hit rate 1.3% among 370,000 | inhibition, % at 2.79 µM | Q99873;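 active means inhibition above about 21% made by adding two undisclosed values, limit read from the data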
rCAG bind conf: r(CAG) RNA repeat binding, confirmation | shares compounds with rCAG RNA binder | TO-PRO-1 dye displacement fluorescence | inhibition, % at 3 µM | hit rate 70% among 4,300 | AID 652065;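 active means inhibition above a per-plate cutoff, the mean inhibition of sample wells plus 3 SD, cut at about 35% in these data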;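 further: loss of TO-PRO-1 fluorescence as compound displaces dye from 1x1 AA loop RNA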
DNA CAG counter: counter-screen for rCAG RNA binders: DNA CAG dye complex inhibitors | inhibition, % at 3 µM | shares compounds with rCAG RNA binder | hit rate 94% among 4,300 | d(CAG) DNA oligo TO-PRO-1 dye displacement, fluorescence;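 active means inhibition above its plate's cutoff, the mean test-well inhibition plus 3 SD, cut at about 4.8% in these data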;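 further: hits displace the dye from DNA and so lower well fluorescence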
PRMT1 confirm: confirmation of human PRMT1 inhibitors | shares compounds with PRMT1 FP inh | recombinant His-PRMT1, activity-based probe fluorescence polarization | inhibition, % at 2.79 µM | hit rate 42% among 3,300 | AID 687036;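 active means mean inhibition across replicates above the hit cutoff derived for the earlier primary screen, cut at about 22% in these data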
A number is an active result; – = inactive; · = no result shown. A selection: hits, their analogues and other compounds. The true share with any hit is near 3.5%.

SMILES	TCR-CD3 inh	SIAE inh	HTRA1 inhibitor	ABHD4 inh	rCAG RNA binder	PRMT1 FP inh	rCAG bind conf	DNA CAG counter	PRMT1 confirm
O=C1/C(=C\c2ccco2)NC(=S)N1c1ccccc1	–	–	–	–	39.9	45.5	37.7	16.9	50.7
CC(C)NC(=O)Nc1ccc2c(c1)C(=O)N([C@H](C)CO)C[C@H](C)[C@@H](CN(C)S(=O)(=O)c1ccccc1)O2	–	–	–	–	–	–	·	·	·
CCOC(=O)C1=C(C)N=c2s/c(=C/c3cccc(OCC(=O)O)c3)c(=O)n2C1c1ccc(F)cc1 (stereo unspecified)	–	–	·	–	71.5	40.7	75.6	38.0	–
Cc1ccc(NC(=S)NC(=O)/C=C/c2ccco2)c(O)c1	–	–	–	–	34.9	27.9	38.3	15.2	–
CCc1c(O)nc(SCC(=O)Nc2nc3ccccc3s2)n(C2CCCCC2)c1=O	–	–	–	–	39.8	45.3	47.6	15.2	49.8
O=C(CNC(=O)c1cccs1)c1ccc([N+](=O)[O-])cc1	–	–	–	–	–	–	·	·	·
Oc1ccc(/C=N/n2c(C3CCCCC3)n[nH]c2=S)c(O)c1	–	–	–	–	–	–	·	·	·
N#C/C(=C\c1ccccc1)C(=O)NNS(=O)(=O)c1cccc([N+](=O)[O-])c1	–	–	–	–	36.5	42.6	–	–	–
O=C(Nc1ccccc1)Nc1sccc1-c1nc2ccccc2s1	–	–	·	–	–	–	·	·	·
N#C/C(=C\c1c[nH]c2ccccc12)C(=O)NC1CCCC1	–	–	–	–	–	–	·	·	·
CC(/C=N/n1c(-c2ccc(Cl)cc2)n[nH]c1=S)=C\c1ccco1	–	–	–	–	39.0	27.5	38.6	11.9	–
CC(=O)Nc1ccc(OC(F)(F)C(F)F)c(NC(C)=O)c1	–	–	–	–	–	–	·	·	·
COc1cccc(OC)c1C(=O)NCCc1ccccc1	–	–	–	–	–	–	·	·	·
CCc1ccccc1-c1cc(C(=O)OC)c2n(c1=O)CCC2	·	–	·	–	–	–	·	·	·
Cc1sc(NC(=O)c2sc3nc4c(C)cccc4cc3c2N)c(C#N)c1C	–	–	–	–	67.7	31.1	60.0	32.2	–
S=c1[nH]nc(-c2ccncc2)n1/N=C/C(Cl)=C\c1ccccc1	–	–	–	–	39.4	34.3	–	9.5	–
Cc1ccccc1N/N=C/c1sc(=O)n(Cc2cccc(C(=O)O)c2)c1Cl	–	–	–	–	69.1	75.3	77.7	39.5	–
C/C(C/C(C)=C1/SC(=S)NC1=O)=C1\SC(=S)NC1=O	–	–	–	–	66.0	40.2	49.5	16.0	24.2
COc1ccc(OC)c(/C=N/NC(=O)c2cc(-c3ccc(C)o3)nc3ccccc23)c1	–	–	–	–	45.0	29.6	–	12.8	–
N#Cc1c2nc3ccccc3nc2n2cc(NC(=O)c3ccc(F)cc3)ccc12	–	–	–	–	35.5	40.9	41.5	20.3	–
CC(C)c1ccc(/C=N/n2c(COc3ccccc3)n[nH]c2=S)cc1	–	–	–	–	36.2	30.9	47.5	11.4	–
COc1cccc2c(=O)c3c([nH]c12)OC(C)(C)C3	–	–	–	–	–	–	·	·	·
O=C(COc1ccccc1)N=C1SC2CS(=O)(=O)CC2N1CCc1ccccc1 (stereo unspecified)	–	–	–	–	–	–	·	·	·
CCOC(=O)C1=C(C)N=c2s/c(=C\c3cccc(OCC(=O)O)c3)c(=O)n2C1c1ccccc1 (stereo unspecified)	–	–	–	–	75.7	32.4	74.8	36.3	–
COc1ccc(S(=O)(=O)N2CCN(C(=O)CN3C(=O)NC(C)(C)C3=O)CC2)cc1	–	–	–	–	–	–	·	·	·
SMILES	TCR-CD3 inh	SIAE inh	HTRA1 inhibitor	ABHD4 inh	rCAG RNA binder	PRMT1 FP inh	rCAG bind conf	DNA CAG counter	PRMT1 confirm
CC(C)n1c(CNC(=O)c2ccccc2F)nnc1SCC(=O)NC1CCCCC1	–	–	–	–	46.3	33.1	–	18.2	–
CCOc1cccc2sc(Cl)nc12	–	–	–	–	–	–	·	·	·
COc1ccc(-c2sc3ccc(OC)cc3c2-c2ccc(O)cc2)cc1	–	–	–	–	–	–	·	·	·
c1coc(-c2nc3c([nH]2)CCc2nonc2-3)c1	–	–	–	–	41.9	71.7	–	–	–
COc1ccc(S(=O)(=O)N(C(C)=O)c2ccc3oc(=O)sc3c2)cc1	–	–	–	–	44.1	93.9	–	6.0	64.1
CC(C)(C)c1ccc(-c2nnc3sc(COc4ccccc4)nn23)cc1	·	–	·	–	–	–	·	·	·
COc1ccc2nc(N3C(=O)C(O)=C(C(=O)c4ccco4)C3c3ccc(C)o3)sc2c1 (stereo unspecified)	–	–	–	–	53.8	34.2	59.1	18.9	–
O=C(c1ccc(Br)cn1)N1CCC(Oc2cccnc2)CC1	·	–	·	–	–	–	·	·	·
c1coc(-c2nnc3sc(Cc4cccs4)nn23)c1	–	–	–	–	35.6	64.0	–	5.2	–
Cc1ccsc1/C=C/C1=Cc2c(sc(NC(=O)CSc3n[nH]c(N)n3)c2C#N)C(C)(C)C1	–	–	–	–	54.6	41.0	53.2	25.7	–
O=c1oc2ccccc2nc1/C=C(\O)c1ccccc1	–	–	·	–	–	–	·	·	·
CC(=O)Nc1ccc(C(=O)/C=C/c2ccco2)cc1	–	–	–	–	35.0	36.5	–	12.7	27.1
CC(C(=O)Nc1ccc(O)cc1C(=O)O)N1C(=O)/C(=C\c2cccs2)SC1=S (stereo unspecified)	–	–	–	–	80.1	58.2	79.8	41.0	28.0
CCCCC(=O)NC(c1cccc([N+](=O)[O-])c1)c1ccc2cccnc2c1O (stereo unspecified)	–	–	–	–	–	–	·	·	·
COc1ccccc1C1C2=C(N=c3s/c(=C/c4cccc(OCC(=O)O)c4)c(=O)n31)c1ccccc1CC2 (stereo unspecified)	–	–	–	–	59.3	56.2	77.8	43.1	22.1
O=C(Nc1cccc(Cc2ccccc2)c1)Nc1cccc2[nH]c([C@@H]3O[C@H](CO)[C@@H](O)[C@H](O)[C@H]3O)nc12	–	–	·	–	–	–	·	·	·
Cc1ccc(OCc2n[nH]c(=S)n2-c2ccc(Cl)cc2)cc1	–	–	–	–	–	–	·	·	·

Screens deposited in PubChem BioAssay by The Scripps Research Institute Molecular Screening Center.
